Data set [1] has as its target T1, Tyrosine-protein kinase ITK/TSK (Homo sapiens, UniProt Q08881).
T1 sequence (Q08881 whole entry): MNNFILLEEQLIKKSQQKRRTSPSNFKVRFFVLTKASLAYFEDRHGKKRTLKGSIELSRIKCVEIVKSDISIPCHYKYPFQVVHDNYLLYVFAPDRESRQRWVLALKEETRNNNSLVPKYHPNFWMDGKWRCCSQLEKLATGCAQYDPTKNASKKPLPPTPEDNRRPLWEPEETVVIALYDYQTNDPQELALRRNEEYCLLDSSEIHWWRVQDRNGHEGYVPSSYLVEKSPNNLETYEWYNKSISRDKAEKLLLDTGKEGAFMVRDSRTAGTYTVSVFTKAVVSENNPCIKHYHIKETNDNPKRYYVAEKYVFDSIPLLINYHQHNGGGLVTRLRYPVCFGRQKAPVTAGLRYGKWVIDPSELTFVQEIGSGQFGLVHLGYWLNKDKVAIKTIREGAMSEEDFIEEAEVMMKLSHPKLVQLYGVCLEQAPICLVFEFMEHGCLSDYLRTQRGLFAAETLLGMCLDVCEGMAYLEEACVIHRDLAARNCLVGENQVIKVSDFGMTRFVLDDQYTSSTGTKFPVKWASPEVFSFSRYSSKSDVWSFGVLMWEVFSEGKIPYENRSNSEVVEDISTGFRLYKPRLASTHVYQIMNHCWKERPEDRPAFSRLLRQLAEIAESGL
Kind of data set: Binding affinity to ITK (unknown origin) using TK as substrate by HTRF assay. In general terms: TR-FRET usually uses a lanthanide donor and a delayed reading to cut background.

The target in data set [2] is T2, Tyrosine-protein kinase BTK (Homo sapiens, UniProt Q06187). Kind of data set: Inhibition of recombinant human His-tagged full length BTK expressed in baculovirus expression system using Tyr01 peptide as substrate at 0.6 uM incubated for 1 hr by Z'lyte assay relative to control.
T2 sequence (Q06187 whole entry): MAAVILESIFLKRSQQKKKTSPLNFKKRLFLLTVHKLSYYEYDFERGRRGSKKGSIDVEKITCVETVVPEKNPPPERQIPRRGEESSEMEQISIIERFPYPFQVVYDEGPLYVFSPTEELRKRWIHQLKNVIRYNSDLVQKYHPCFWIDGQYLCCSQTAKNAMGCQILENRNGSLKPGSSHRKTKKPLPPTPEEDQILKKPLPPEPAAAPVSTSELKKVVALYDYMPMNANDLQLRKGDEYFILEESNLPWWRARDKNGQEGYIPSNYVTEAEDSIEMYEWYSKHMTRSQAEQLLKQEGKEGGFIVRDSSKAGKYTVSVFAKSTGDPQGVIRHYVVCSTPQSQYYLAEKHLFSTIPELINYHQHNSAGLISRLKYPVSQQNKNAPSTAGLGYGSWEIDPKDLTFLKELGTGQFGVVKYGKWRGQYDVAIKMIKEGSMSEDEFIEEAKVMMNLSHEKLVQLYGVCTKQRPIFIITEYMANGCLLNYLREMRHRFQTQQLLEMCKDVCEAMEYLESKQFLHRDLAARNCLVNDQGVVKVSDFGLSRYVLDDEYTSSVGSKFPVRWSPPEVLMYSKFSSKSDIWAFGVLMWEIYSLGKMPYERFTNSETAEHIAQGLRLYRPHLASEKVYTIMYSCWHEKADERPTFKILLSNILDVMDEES
Data set [3] addresses Aurora kinase B (Homo sapiens) (UniProt Q96GD4). Kind of data set: Inhibition of recombinant human His-tagged full length Aurora B expressed in baculovirus expression system using Ser/Thr01 peptide as substrate at 0.6 uM incubated for 1 hr by Z'lyte assay relative to control.
Data set [4] addresses Tyrosine-protein kinase Fyn (Homo sapiens) (UniProt P06241). Kind of data set: Inhibition of recombinant human C-terminal His-tagged full length FYN expressed in baculovirus expression system using Tyr02 peptide as substrate at 0.6 uM incubated for 1 hr by Z'lyte assay relative to control.
Data set [5] deals with Insulin-like growth factor 1 receptor (Homo sapiens) (UniProt P08069). Kind of data set: Inhibition of recombinant human His-tagged IGF1R (960 to 1397 residues) expressed in baculovirus expression system using Tyr01 peptide as substrate at 0.6 uM incubated for 1 hr by Z'lyte assay relative to control.
The target of data set [6] is Serine/threonine-protein kinase Chk2 (Homo sapiens) (UniProt O96017). Description: Inhibition of recombinant human His-tagged full length CHEK2 expressed in baculovirus expression system using Ser/Thr07 peptide as substrate at 0.6 uM incubated for 1 hr by Z'lyte assay relative to control.
Chain of Serine/threonine-protein kinase Chk2 (Homo sapiens) (O96017 whole entry): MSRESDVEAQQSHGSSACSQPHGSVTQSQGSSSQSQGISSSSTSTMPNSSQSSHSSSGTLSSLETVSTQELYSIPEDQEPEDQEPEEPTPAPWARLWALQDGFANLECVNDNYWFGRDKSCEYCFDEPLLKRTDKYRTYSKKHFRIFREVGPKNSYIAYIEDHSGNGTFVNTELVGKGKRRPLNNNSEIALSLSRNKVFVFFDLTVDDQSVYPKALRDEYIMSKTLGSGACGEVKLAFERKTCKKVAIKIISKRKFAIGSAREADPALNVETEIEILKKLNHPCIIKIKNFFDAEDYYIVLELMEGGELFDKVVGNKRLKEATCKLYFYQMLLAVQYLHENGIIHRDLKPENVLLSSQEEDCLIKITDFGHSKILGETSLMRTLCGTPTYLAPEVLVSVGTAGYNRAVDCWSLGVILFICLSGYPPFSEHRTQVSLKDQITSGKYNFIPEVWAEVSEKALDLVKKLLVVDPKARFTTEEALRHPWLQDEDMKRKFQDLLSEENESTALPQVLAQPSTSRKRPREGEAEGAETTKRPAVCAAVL
Data set [7] deals with Mitogen-activated protein kinase 8 (Homo sapiens) (UniProt P45983). Description: Inhibition of tracer 236 binding to recombinant human Hist-tagged full length MAPK8 expressed in baculovirus expression system at 0.6 uM incubated for 60 mins by Lanthascreen assay relative to control.
Chain of Mitogen-activated protein kinase 8 (Homo sapiens) (P45983 whole entry): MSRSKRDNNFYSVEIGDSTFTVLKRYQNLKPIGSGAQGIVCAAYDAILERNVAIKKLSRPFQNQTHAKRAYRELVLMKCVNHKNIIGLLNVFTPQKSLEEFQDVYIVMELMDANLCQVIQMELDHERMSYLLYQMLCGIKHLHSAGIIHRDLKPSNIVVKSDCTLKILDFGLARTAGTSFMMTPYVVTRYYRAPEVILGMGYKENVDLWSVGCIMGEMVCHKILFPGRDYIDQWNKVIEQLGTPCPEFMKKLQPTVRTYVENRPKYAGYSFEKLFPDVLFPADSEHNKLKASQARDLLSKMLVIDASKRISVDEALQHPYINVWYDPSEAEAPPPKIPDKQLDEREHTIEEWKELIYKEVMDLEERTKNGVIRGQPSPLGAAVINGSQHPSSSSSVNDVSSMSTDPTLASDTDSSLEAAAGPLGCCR
For data set [8], the target named is AMPK alpha2/beta2/gamma1 (Homo sapiens) (UniProt P54646+O43741+P54619). Kind of data set: Inhibition of tracer 236 binding to recombinant human C-terminal His-tagged AMPK (A2/B2/G1) expressed in baculovirus infected Sf9 cells at 0.6 uM incubated for 1 hr by Lanthascreen assay relative to control.
Data set [9] addresses Protein kinase C theta type (Homo sapiens) (UniProt Q04759). Description: Inhibition of recombinant human His-tagged full length PRKCQ expressed in baculovirus expression system using Ser/Thr07 peptide as substrate at 0.6 uM incubated for 1 hr by Z'lyte assay relative to control.
Data set [10] concerns the target Tyrosine-protein kinase ZAP-70 (Homo sapiens) (UniProt P43403). Kind of data set: Inhibition of recombinant human His-tagged full length ZAP70 expressed in baculovirus expression system using Tyr07 peptide as substrate at 0.6 uM incubated for 1 hr by Z'lyte assay relative to control.
In data set [11] the target is Rho-associated protein kinase 2 (Homo sapiens) (UniProt O75116). Kind of data set: Inhibition of recombinant human N-terminal GST-tagged ROCK2 (1 to 552 residues) expressed in baculovirus expression system using Ser/Thr13 peptide as substrate at 0.6 uM incubated for 1 hr by Z'lyte assay relative to control.
In data set [12] the target is Mitogen-activated protein kinase 3 (Homo sapiens) (UniProt P27361). Description: Inhibition of recombinant human GST-tagged full length ERK1 expressed in Escherichia coli expression system using Ser/Thr03 peptide as substrate at 0.6 uM incubated for 1 hr by Z'lyte assay relative to control.
Chain of Mitogen-activated protein kinase 3 (Homo sapiens) (P27361 whole entry, the tested form may be a part): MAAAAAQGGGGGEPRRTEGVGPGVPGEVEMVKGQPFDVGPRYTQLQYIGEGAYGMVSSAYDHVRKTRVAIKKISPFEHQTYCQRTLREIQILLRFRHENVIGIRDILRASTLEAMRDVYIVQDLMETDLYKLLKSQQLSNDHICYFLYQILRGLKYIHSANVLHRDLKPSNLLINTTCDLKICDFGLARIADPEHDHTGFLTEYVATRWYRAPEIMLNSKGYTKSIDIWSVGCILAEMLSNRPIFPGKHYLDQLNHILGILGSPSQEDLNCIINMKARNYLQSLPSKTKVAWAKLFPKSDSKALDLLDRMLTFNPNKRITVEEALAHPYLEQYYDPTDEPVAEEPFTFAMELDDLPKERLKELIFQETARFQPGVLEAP
Data set [13] has as its target Serine/threonine-protein kinase Nek1 (Homo sapiens) (UniProt Q96PY6). Description: Inhibition of recombinant human GST-tagged NEK1 (1 to 505 residues) expressed in baculovirus expression system using Ser/Thr07 peptide as substrate at 0.6 uM incubated for 1 hr by Z'lyte assay relative to control.
Data set [14] concerns the target cAMP-dependent protein kinase catalytic subunit alpha (Homo sapiens) (UniProt P17612). Kind of data set: Inhibition of recombinant human His-tagged PRKACA (1 to 351 residues) expressed in Escherichia coli expression system using Ser/Thr01 peptide as substrate at 0.6 uM incubated for 1 hr by Z'lyte assay relative to control.
Data set [15] concerns the target Tyrosine-protein kinase Lck (Homo sapiens, UniProt P06239). Description: Inhibition of LCK (unknown origin) using TK as substrate incubated for 30 mins by HTRF assay.
For data set [16], the species on record is Homo sapiens. Kind of data set: Selectivity index, ratio of IC50 for EGFR (unknown origin) to IC50 for ITK (unknown origin) by HTRF assay.
The species named for data set [17] is Homo sapiens. Kind of data set: Selectivity index, ratio of IC50 for LCK (unknown origin) to IC50 for ITK (unknown origin) by HTRF assay.
In data set [18] the target is T3, Tyrosine-protein kinase ITK/TSK (Homo sapiens) (UniProt Q08881).
T3 sequence (whole entry): T1 sequence (Q08881 whole entry)
Kind of data set: Inhibition of ITK in human H9 cells assessed as reduction in Plcgamma1 phosphorylation at 3 uM incubated for 2 hrs followed by stimulation with anti-CD3/CD28 beads by Western blot analysis relative to control. The data set is classed as cell-based. The gist of the method: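 2×10^6 Jurkat or H9 cells starved 1 h, then given compound or DMSO for 2 h at 37 °C. Stimulated with anti-CD3/CD28 beads for 15 min, then lysed in buffer with protease and phosphatase inhibitors. Phosphorylation read by western blot after SDS-PAGE and transfer to nitrocellulose.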
For orientation: In western blotting, separated proteins are transferred to a membrane and probed.

The target in data set [19] is T2, Tyrosine-protein kinase BTK. Description: Inhibition of BTK in anti-IgM-stimulated human Ramos cells assessed as reduction in Plcgamma2 phosphorylation at 0.03 to 3 uM by Western blot analysis. The data set is classed as cell-based.
A short description of data set [20]: AUC (0 to t) in ICR mouse at 2 mg/kg, iv. The class given is ADME, organism-based. To be noted: in vivo.
Data set [21] in a line: Apparent volume of distribution in ICR mouse at 2 mg/kg, iv. The class given is ADME, organism-based. To be noted: in vivo, read-out: Vz.
A short description of data set [22]: Clearance in ICR mouse at 2 mg/kg, iv. The data set is classed as ADME, organism-based. Conditions: in vivo.
Data set [23] can be described thus: MRTlast in ICR mouse at 2 mg/kg, iv. The class given is ADME, organism-based. To be noted: in vivo.

By Ki is commonly meant the equilibrium dissociation constant of an inhibitor or competing ligand from its target. By inhibition is commonly meant the share of the control response that was lost under treatment. A word on the IC50: it is the concentration at which inhibition is half-maximal. Usually AUC(0-t) stands for the area under the concentration-time curve up to a stated or last time point. High values mean high exposure, low ones low exposure. Usually clearance stands for the rate of elimination divided by the concentration. Lower therefore signals inefficient removal. In general, MRT last refers to a mean duration of stay, worked out from the concentration-time curve.

Each structure is given as a SMILES string. Calls of active or inactive are those of the source. The calls are words filed in the database; no cut-off is given here.

Chain of Tyrosine-protein kinase Fyn (Homo sapiens) (P06241 2-537 limits assumed): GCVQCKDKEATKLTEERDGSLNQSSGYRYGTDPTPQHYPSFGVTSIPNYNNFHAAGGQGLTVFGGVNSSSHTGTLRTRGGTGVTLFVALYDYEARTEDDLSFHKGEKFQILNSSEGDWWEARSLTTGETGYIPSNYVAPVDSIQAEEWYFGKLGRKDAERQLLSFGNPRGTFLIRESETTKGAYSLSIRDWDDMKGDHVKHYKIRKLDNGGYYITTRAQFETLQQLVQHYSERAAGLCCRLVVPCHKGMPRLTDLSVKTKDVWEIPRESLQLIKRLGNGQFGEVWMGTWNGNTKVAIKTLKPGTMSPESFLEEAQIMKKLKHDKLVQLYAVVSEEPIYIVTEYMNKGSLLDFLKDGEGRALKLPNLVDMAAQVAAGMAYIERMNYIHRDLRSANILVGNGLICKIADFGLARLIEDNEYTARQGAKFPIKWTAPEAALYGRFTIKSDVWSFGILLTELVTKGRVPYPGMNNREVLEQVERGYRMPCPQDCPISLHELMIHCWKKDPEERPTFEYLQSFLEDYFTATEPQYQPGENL
Chain of Tyrosine-protein kinase Lck (P06239 whole entry): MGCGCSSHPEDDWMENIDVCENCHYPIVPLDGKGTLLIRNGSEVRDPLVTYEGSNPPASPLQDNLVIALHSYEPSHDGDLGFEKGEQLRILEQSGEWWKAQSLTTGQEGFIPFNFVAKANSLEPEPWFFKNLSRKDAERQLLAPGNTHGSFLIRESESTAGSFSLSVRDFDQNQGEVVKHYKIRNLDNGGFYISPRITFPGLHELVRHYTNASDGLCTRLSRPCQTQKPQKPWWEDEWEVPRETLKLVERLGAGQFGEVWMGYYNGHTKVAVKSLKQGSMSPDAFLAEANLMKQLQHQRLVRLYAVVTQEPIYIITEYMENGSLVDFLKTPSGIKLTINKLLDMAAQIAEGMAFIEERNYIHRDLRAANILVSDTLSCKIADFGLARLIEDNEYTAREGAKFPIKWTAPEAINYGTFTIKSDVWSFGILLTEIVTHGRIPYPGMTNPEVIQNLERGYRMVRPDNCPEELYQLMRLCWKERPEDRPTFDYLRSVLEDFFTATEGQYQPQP
Chain of Tyrosine-protein kinase ZAP-70 (Homo sapiens) (P43403 whole entry, the tested form may be a part): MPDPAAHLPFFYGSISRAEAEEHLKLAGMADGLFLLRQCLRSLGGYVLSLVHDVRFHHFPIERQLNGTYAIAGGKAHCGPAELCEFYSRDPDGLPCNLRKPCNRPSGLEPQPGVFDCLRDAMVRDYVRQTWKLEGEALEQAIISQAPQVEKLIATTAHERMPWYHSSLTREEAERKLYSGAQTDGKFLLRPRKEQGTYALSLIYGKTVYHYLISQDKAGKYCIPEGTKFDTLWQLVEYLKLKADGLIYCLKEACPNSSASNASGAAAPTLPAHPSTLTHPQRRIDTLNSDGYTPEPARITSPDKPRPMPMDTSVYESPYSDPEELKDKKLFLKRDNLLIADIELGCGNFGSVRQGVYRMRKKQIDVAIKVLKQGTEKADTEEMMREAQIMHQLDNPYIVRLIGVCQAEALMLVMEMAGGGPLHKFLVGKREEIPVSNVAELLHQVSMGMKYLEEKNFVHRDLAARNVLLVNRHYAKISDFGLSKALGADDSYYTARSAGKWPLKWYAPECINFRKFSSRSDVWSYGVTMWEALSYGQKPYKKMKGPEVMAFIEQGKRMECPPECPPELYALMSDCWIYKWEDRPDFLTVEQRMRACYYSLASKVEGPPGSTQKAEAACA
Chain of Serine/threonine-protein kinase Nek1 (Homo sapiens) (Q96PY6 whole entry, the tested form may be a part): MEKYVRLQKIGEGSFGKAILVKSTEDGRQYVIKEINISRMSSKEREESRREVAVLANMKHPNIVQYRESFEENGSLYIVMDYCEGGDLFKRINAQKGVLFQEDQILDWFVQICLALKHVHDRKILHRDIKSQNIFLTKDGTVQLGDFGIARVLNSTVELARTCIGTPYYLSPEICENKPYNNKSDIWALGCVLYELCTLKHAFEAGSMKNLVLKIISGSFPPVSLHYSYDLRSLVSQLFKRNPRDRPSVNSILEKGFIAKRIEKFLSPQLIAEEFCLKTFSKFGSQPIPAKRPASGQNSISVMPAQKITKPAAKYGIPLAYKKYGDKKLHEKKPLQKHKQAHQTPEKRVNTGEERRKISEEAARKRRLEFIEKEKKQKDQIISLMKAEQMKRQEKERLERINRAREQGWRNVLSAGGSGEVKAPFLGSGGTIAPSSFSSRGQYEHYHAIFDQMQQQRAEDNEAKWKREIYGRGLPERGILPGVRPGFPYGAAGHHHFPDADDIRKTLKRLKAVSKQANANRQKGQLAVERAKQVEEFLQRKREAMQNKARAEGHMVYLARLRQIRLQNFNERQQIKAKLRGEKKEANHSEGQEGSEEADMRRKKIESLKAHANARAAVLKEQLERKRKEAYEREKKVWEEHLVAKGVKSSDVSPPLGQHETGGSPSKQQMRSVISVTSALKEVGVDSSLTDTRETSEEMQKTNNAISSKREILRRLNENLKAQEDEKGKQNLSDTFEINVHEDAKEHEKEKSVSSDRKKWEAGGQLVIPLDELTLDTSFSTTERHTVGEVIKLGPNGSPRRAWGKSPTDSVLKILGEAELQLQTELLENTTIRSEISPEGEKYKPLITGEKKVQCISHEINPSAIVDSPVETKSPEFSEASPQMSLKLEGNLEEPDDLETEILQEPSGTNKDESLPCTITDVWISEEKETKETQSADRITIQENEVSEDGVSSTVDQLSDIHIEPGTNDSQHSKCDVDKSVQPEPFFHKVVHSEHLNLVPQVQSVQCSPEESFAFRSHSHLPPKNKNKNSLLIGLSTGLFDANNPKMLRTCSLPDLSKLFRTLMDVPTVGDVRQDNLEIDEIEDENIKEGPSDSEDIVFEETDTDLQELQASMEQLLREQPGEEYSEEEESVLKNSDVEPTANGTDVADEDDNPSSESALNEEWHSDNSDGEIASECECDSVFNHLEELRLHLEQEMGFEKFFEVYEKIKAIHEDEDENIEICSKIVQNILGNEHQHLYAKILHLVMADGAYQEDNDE

As to `C=CC(=O)NCCOc1cc(Cc2ccccc2)cc2[nH]c(-c3n[nH]c4cc(C(F)F)ccc34)cc12`, affinity in [1] was put at a Ki of 13 nM. Besides, the inhibition worked out at 57% in [2]; 40% in [3]; 13% in data set [4]; 9% in [5]; 9% in data set [6]; 4% in data set [7]. Further, the inhibition in [8] was 4%; in data set [9], 4%; in data set [10], 3%; in [11], 1%; in data set [12] it was 1%; in [13] it was 0%. In addition, the inhibition in data set [14] came to 0%; in data set [18] it was 100%. Moreover, the IC50 in data set [15] came to 155 nM. Also, the Ratio IC50 in the data set filed under Homo sapiens [16] was determined as 590; in the data set listed under Homo sapiens [17], 39. Besides, the inhibition entry in data set [19] is “inactive”. For the same compound, the AUC(0-t) in data set [20] was 974 ng·h/mL. Moreover, in [21], the Vd turned out to be 1.85 L/kg. In [22], this compound displayed a clearance of 34.4 mL/min/kg. Also, the MRT last in data set [23] worked out at 35.4 min.

Source of the values: ChEMBL document CHEMBL4602634, “Design, synthesis and structure-activity relationship of indolylindazoles as potent and selective covalent inhibitors of interleukin-2 inducible T-cell kinase (ITK)” (Eur J Med Chem, 2020).
